Drawing on the array DNA melting data of Ke et al. (doi:10.1101/2024.01.08.574731), this text covers folding enthalpy and Tm for 78 sequences.

Data set [1] in a line: folding enthalpy; higher = less favourable; fluorescence melt of hairpins on a sequencing array, two-state fit. To be noted: sodium 0.088 M. A digest of the protocol: (§1)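 Folding enthalpy and melting temperature come from bootstrapped two-state fits to Cy3 fluorescence of library hairpins carrying annealed Cy3 and quencher oligos on a sequenced MiSeq flow cell. Imaging was done in 50 mM Na-HEPES pH 8.0, 25 mM NaCl, stepping by 2.5 °C up to 60 °C, and signals were normalised to pre-quench Cy3 and to control constructs. Results of four replicates were combined by inverse variance, and fitted temperatures were raised by 9.35 °C to match UV melts.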

Data set [2] can be described thus: melting temperature; fluorescence melt of hairpins on a sequencing array, two-state fit, raised by 9.35 °C to match UV melts. To be noted: sodium 0.088 M. A digest of the protocol:
as §1

AAACCGAAAGGTTT (((((....))))): the folding enthalpy in data set [1] was -20.7 kcal/mol. Further, the Tm in data set [2] was 52.8 °C.
The corresponding values for AAAGCGAAAGCTTT (((((....))))) are -15.5 kcal/mol and 63.4 °C.
For AACAAGAAATTGTT (((((....))))) the same measures were -7.18 kcal/mol and 23.3 °C.
For AACAGGAAACTGTT (((((....))))) the same measures were -14.7 kcal/mol and 40.5 °C.
For AACCAGAAATGGTT (((((....))))), in data set [1], the folding enthalpy was -14.8 kcal/mol. In data set [2], the Tm amounted to 40.2 °C.
The corresponding values for AACTGGAAACAGTT (((((....))))) are -16.8 kcal/mol and 38.8 °C.
For AAGTTGAAAAACTT (((((....))))) the same measures were -10.6 kcal/mol and 35.4 °C.
The corresponding values for AATCCGAAAGGATT (((((....))))) are -17.8 kcal/mol and 52 °C.
With AATCTGAAAAGATT (((((....))))), the folding enthalpy in data set [1] is -13.1 kcal/mol. In addition, in data set [2], the Tm worked out at 34.7 °C.
The corresponding values for ACAAAGAAATTTGT (((((....))))) are -6.26 kcal/mol and 22.5 °C.
For ACATGGAAACATGT (((((....))))) the same measures were -19.7 kcal/mol and 45 °C.
In the case of ACCCTGAAAAGGGT (((((....))))), the folding enthalpy in data set [1] was -19.2 kcal/mol. The Tm in data set [2] came out at 53.2 °C.
The corresponding values for ACGGGGAAACCCGT (((((....))))) are -17.3 kcal/mol and 65.1 °C.
The corresponding values for ACGGTGAAAACCGT (((((....))))) are -22.9 kcal/mol and 55 °C.
The corresponding values for ACGTGGAAACACGT (((((....))))) are -22 kcal/mol and 55.5 °C.
Regarding ACTCCGAAAGGAGT (((((....))))), the folding enthalpy in data set [1] was -20.5 kcal/mol. For the same sequence, in data set [2], the Tm was determined as 68.8 °C.
For ACTGAGAAATCAGT (((((....))))) the same measures were -19.8 kcal/mol and 34.8 °C.
The corresponding values for ACTGTGAAAACAGT (((((....))))) are -21.8 kcal/mol and 46.1 °C.
For AGACGGAAACGTCT (((((....))))) the same measures were -21.2 kcal/mol and 53.5 °C.
As for AGACTGAAAAGTCT (((((....))))), the folding enthalpy in data set [1] is -16.9 kcal/mol. The Tm in data set [2] is 46 °C.
For AGAGAGAAATCTCT (((((....))))) the same measures were -8.28 kcal/mol and 23.2 °C.
Consider AGCAAGAAATTGCT (((((....))))), for which the folding enthalpy in data set [1] was -16 kcal/mol. Further, the Tm in data set [2] amounted to 39.3 °C.
The corresponding values for AGCCAGAAATGGCT (((((....))))) are -19.1 kcal/mol and 54.4 °C.
For AGGACGAAAGTCCT (((((....))))) the same measures were -20.3 kcal/mol and 68.5 °C.
The corresponding values for AGGAGGAAACTCCT (((((....))))) are -18.3 kcal/mol and 45 °C.
As for AGGATGAAAATCCT (((((....))))), the folding enthalpy in data set [1] was -22.2 kcal/mol. The Tm in data set [2] was 41.6 °C.
Turning to AGGCAGAAATGCCT (((((....))))), in data set [1], the folding enthalpy was -17.6 kcal/mol. In data set [2], the Tm was 54.7 °C.
For AGTAGCTGAAAAGTTACT ((((.((....)).)))) the same measures were -20.2 kcal/mol and 36 °C.
For AGTCCGAAAGGACT (((((....))))) the same measures were -18.7 kcal/mol and 68.1 °C.
For AGTCTGAAAAGACT (((((....))))) the same measures were -19.6 kcal/mol and 47 °C.
AGTGGGAAACCACT (((((....))))): the folding enthalpy in data set [1] is -19.5 kcal/mol. Also, the Tm in data set [2] was 49.8 °C.
For AGTGTGAAAACACT (((((....))))) the same measures were -19.5 kcal/mol and 49.7 °C.
For AGTTAGAAATAACT (((((....))))) the same measures were -9.79 kcal/mol and 25.8 °C.
For ATCGGGAAACCGAT (((((....))))) the same measures were -24.1 kcal/mol and 50.2 °C.
Consider ATCGTGAAAACGAT (((((....))))), for which the folding enthalpy in data set [1] is -19.6 kcal/mol. Also, in data set [2], the Tm is 49.5 °C.
For ATGGGGAAACCCAT (((((....))))) the same measures were -23.4 kcal/mol and 47.3 °C.
For ATGGTGAAAACCAT (((((....))))) the same measures were -21.6 kcal/mol and 47.1 °C.
The corresponding values for ATGTCGAAAGACAT (((((....))))) are -19.6 kcal/mol and 53.5 °C.
On to ATTGGGAAACCAAT (((((....))))), for which the folding enthalpy in data set [1] is -16.9 kcal/mol. Besides, in data set [2], the Tm stood at 40.3 °C.
For the sequence ATTTGGAAACAAAT (((((....))))), the folding enthalpy in data set [1] is -12.8 kcal/mol. For the same sequence, the Tm in data set [2] was determined as 34.4 °C.
The corresponding values for CAAACCGAAAGGCTTG (((.((....)).))) are -27 kcal/mol and 38.4 °C.
For CAAACGAAAGTTTG (((((....))))) the same measures were -23 kcal/mol and 53 °C.
For CAAGGGAAACCTTG (((((....))))) the same measures were -27.8 kcal/mol and 43.9 °C.
CAATGGAAACATTG (((((....))))): the folding enthalpy in data set [1] was -26 kcal/mol. Besides, the Tm in data set [2] worked out at 40.6 °C.
For CACGAGAAATCGTG (((((....))))) the same measures were -23.5 kcal/mol and 50.6 °C.
For CACGGGAAACCGTG (((((....))))) the same measures were -30.9 kcal/mol and 58.8 °C.
The corresponding values for CACTAGAAATAGTG (((((....))))) are -16.9 kcal/mol and 37.2 °C.
Regarding CAGCTGAAAAGCTG (((((....))))), the folding enthalpy in data set [1] was -25.4 kcal/mol. Moreover, the Tm in data set [2] is 58.6 °C.
For CAGGAGAAATCCTG (((((....))))) the same measures were -19.7 kcal/mol and 43.7 °C.
For CAGTAGAAATACTG (((((....))))) the same measures were -15.3 kcal/mol and 38.6 °C.
Turning to CAGTCGAAAGACTG (((((....))))), the folding enthalpy in data set [1] is -27.2 kcal/mol. In addition, in data set [2], the Tm is 61.4 °C.
The corresponding values for CAGTTGAAAAACTG (((((....))))) are -20.9 kcal/mol and 44.7 °C.
Consider CATACGAAAGTATG (((((....))))), for which the folding enthalpy in data set [1] is -25.1 kcal/mol. The Tm in data set [2] was 50.4 °C.
For CATTGGAAACAATG (((((....))))) the same measures were -22.2 kcal/mol and 42.3 °C.
CCAATGAAAATTGG (((((....))))): in data set [1], the folding enthalpy is -18.1 kcal/mol. In addition, the Tm in data set [2] was 41.9 °C.
Consider CCACGGAAACGTGG (((((....))))), for which the folding enthalpy in data set [1] is -21.2 kcal/mol. Besides, in data set [2], the Tm came out at 69.2 °C.
The corresponding values for CCACTGAAAAGTGG (((((....))))) are -25.3 kcal/mol and 54.5 °C.
The corresponding values for CCATAGAAATATGG (((((....))))) are -11.6 kcal/mol and 35.2 °C.
The corresponding values for CCATTGAAAAATGG (((((....))))) are -22.2 kcal/mol and 41.6 °C.
Turning to CCCTAGAAATAGGG (((((....))))), the folding enthalpy in data set [1] is -20.7 kcal/mol. Moreover, the Tm in data set [2] stood at 38.2 °C.
With CCTCGGAAACGAGG (((((....))))), the folding enthalpy in data set [1] was -25.8 kcal/mol. Also, the Tm in data set [2] was found to be 55.7 °C.
The corresponding values for CGAAACGGAAACGTCTCG (((.(((....))).))) are -27.3 kcal/mol and 39 °C.
The corresponding values for CGAACGGAAACGTAGTCG ((((((....)))..))) are -10.8 kcal/mol and 26.4 °C.
For the sequence CGAACGGAAACGTATCG ((((((....))).))), the folding enthalpy in data set [1] is -19.2 kcal/mol. Also, the Tm in data set [2] was 36.1 °C.
The corresponding values for CGAACGGAAACGTTCTCG ((((((....)))..))) are -11.2 kcal/mol and 36.8 °C.
The corresponding values for CGAAGCGGAAACGCTCG (((.(((....)))))) are -22.7 kcal/mol and 53.5 °C.
Regarding CGAATCCGGAAACGGTCG (((..(((....)))))), the folding enthalpy in data set [1] was -11.9 kcal/mol. In addition, the Tm in data set [2] worked out at 33.6 °C.
The corresponding values for CGACACCGGAAACGGTCG (((..(((....)))))) are -13.7 kcal/mol and 42 °C.
For CGACAGAAATGTCG (((((....))))) the same measures were -26.1 kcal/mol and 52.9 °C.
With CGACCGGAAACGGAGTCG ((((((....)))..))), the folding enthalpy in data set [1] is -27.2 kcal/mol. In data set [2], the Tm turned out to be 45.4 °C.
For CGACCGGAAACGGCGTCG ((((((....)))..))) the same measures were -18.1 kcal/mol and 50.2 °C.
In the case of CGACCGGAAACGGCTCG ((((((....))).))), in data set [1], the folding enthalpy was -28.8 kcal/mol. The Tm in data set [2] amounted to 48.2 °C.
For CGACCGGAAACGGTGTCG ((((((....)))..))) the same measures were -14.8 kcal/mol and 43 °C.
CGACTCGGAAACGATCG (((.(((....)))))): the folding enthalpy in data set [1] was -31.8 kcal/mol. In data set [2], the Tm worked out at 40.5 °C.
For CGAGACGGAAACGTTCG (((.(((....)))))) the same measures were -26.3 kcal/mol and 40.9 °C.
For CGAGCCGGAAACGGTTCG (((.(((....))).))) the same measures were -40.1 kcal/mol and 56 °C.
As for CGAGCGCGGAAACGCTCG (((..(((....)))))), the folding enthalpy in data set [1] was -29.8 kcal/mol. In addition, the Tm in data set [2] stood at 68.5 °C.
Take CGAGCGGAAACGCAATCG ((((((....)))..))): in data set [1], the folding enthalpy is -19.3 kcal/mol. Also, in data set [2], the Tm stood at 38.7 °C.
